Screening results as filed in PubChem.
Compounds with a hit are over-represented: about 2.9% of the library has one in this group of screens.
PGC1a acetyl inh: inhibitors of PGC1a acetylation signal, primary screen, cell-based, U2OS, AlphaScreen, inhibitor mode. AlphaScreen anti-acetyl-lysine; with virally co-expressed GCN5 acetyltransferase. inhibition, % at 15.6 µM. actives 0.17% (n = 350,000);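 active = every replicate shows inhibition of at least 40%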;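 also: 0% = neutral control wells and 100% = positive control wells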
DENV2 CPE: inhibitors of DENV2 cytopathic effect, primary screen, cell-based, plate reader, single concentration; DENV2-infected cells, cytopathic effect rescue; CPE inhibition, % at 9.99 µM; actives 1.7% (n = 350,000); in the data active = CPE inhibition above about 20%, passing the limit was not always enough; tested in BHK-21 cells;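 also: 0% = median of neutral control wells and 100% = median of positive control wells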
Statin myotox sup: suppressors of statin myotoxicity in C2C12 myotubes, primary screen, cell-based, single point, plate reader. C2C12 myotubes + simvastatin, ATP luminescence, 48 h; scaled: DMSO 0, geranylgeraniol control 100. rescue of ATP level, % at 7.49 µM. actives 0.78% (n = 330,000);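 active = mean ATP rescue above about 67%, or every replicate alone reaching that limit, limit read from the data, passing the limit was not always enough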;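 also: myotubes were challenged with 10 µM simvastatin during compound exposure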
SIRT5 inh: SIRT5 desuccinylase inhibitors, primary screen, biochemical, fluorescence imaging, single point, set 5 | AID 652115, 2013 | NAD-dependent protein deacylase sirtuin-5, mitochondrial (Homo sapiens), Q9NXA8 | actives 1.1% (n = 330,000) | Purified SirT5, succinyl-peptide AMC, trypsin-coupled fluorescence | inhibition, % at 15 µM; in the data active = inhibition above about 15%
Target sequence (Q9NXA8 whole entry, looked up): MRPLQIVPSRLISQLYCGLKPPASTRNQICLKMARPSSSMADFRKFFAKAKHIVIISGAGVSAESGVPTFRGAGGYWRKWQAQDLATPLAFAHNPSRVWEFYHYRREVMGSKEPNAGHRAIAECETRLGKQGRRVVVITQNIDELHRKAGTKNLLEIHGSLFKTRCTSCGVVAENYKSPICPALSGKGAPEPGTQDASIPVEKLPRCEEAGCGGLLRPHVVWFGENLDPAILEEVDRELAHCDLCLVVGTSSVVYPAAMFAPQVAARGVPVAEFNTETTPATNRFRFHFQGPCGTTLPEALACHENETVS
S100A4 MyoIIA: inhibitors of S100A4-myosin IIA peptide binding, primary screen, biochemical, fluorescence polarization, TAMRA-MyoIIA peptide; inhibition, % at 10.7 µM; Protein S100-A4 (Homo sapiens), P26447; actives 0.14% (n = 360,000); AID 652163, 2013;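 active = mean inhibition of at least 70% across replicates, with every replicate also reaching that level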
Target sequence (P26447 whole entry, looked up): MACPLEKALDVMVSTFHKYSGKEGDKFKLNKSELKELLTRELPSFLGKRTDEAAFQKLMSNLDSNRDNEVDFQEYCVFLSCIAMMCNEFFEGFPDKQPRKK
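Material: S100A4 monomer protein / Buffer or medium: 50 mM HEPES pH 7.2, 10 mM CaCl2, 100 mM KCl / Times: 5 min incubation before reading / Benchmarks: neutral control DMSO, positive control TFP / Reagent: labelled myosin peptide probe, 5 nM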
Numbers without * were called inactive; ! = not confirmed by another sample.

What do the screens show for `COc1cccc(-c2ccc3c(c2)O[C@H](CN(C)C(=O)c2ccccc2F)[C@H](C)CN([C@H](C)CO)S3(=O)=O)c1`?
PGC1a acetyl inh: -2; DENV2 CPE: 5; Statin myotox sup: -12; SIRT5 inh: 37*!; S100A4 MyoIIA: -5

Results for C[C@H](CO)N1C[C@H](C)[C@@H](CN(C)S(=O)(=O)c2ccc(Cl)cc2)OCc2cnnn2CCCC1=O ?
PGC1a acetyl inh: 5; DENV2 CPE: -12; Statin myotox sup: 4; SIRT5 inh: 0; S100A4 MyoIIA: -3

What do the screens show for `CCC(=O)N(C)C[C@@H]1Oc2cc(-c3cccc(F)c3)ccc2S(=O)(=O)N([C@H](C)CO)C[C@@H]1C`?
PGC1a acetyl inh: -10; DENV2 CPE: -7; Statin myotox sup: -7; SIRT5 inh: -3; S100A4 MyoIIA: 8

Results for CCC(C(=O)Nc1ccccc1)c1ccccc1 (centres undefined) ?
PGC1a acetyl inh: -2

Results for C[C@@H]1CN([C@H](C)CO)C(=O)CCCn2cc(nn2)CO[C@H]1CN(C)Cc1ccccc1C(=O)O ?
PGC1a acetyl inh: -1; DENV2 CPE: 13; Statin myotox sup: 0; SIRT5 inh: -2; S100A4 MyoIIA: -2

How did C[C@H]1CN([C@@H](C)CO)C(=O)c2cccc(NC(=O)C3CCCCC3)c2O[C@H]1CN(C)C(=O)Nc1ccc(C(F)(F)F)cc1 do in these assays?
PGC1a acetyl inh: 8; DENV2 CPE: 27*; Statin myotox sup: -122; SIRT5 inh: 8; S100A4 MyoIIA: 11

What do the screens show for `O=C(COc1ncnc2sccc12)NC1CCS(=O)(=O)C1` (centres undefined)?
PGC1a acetyl inh: 4; DENV2 CPE: 28*; SIRT5 inh: 7; S100A4 MyoIIA: 0

What do the screens show for `Cc1ccc(S(=O)(=O)Nc2ccc3c(c2)C(=O)N([C@H](C)CO)C[C@@H](C)[C@@H](CN(C)Cc2ccc(C(F)(F)F)cc2)OCCCC[C@H](C)O3)cc1`?
PGC1a acetyl inh: -1; DENV2 CPE: -17; SIRT5 inh: 20*; S100A4 MyoIIA: 5

How did COC(=O)c1cc(OC)c(OC)cc1NC(=O)Nc1ccc(OC)cc1 do in these assays?
PGC1a acetyl inh: 2

What do the screens show for `CCn1c(C)c(C)c2cc(C(=O)NCCN3CCOCC3)ccc21`?
PGC1a acetyl inh: inconclusive; DENV2 CPE: -6; Statin myotox sup: -19; SIRT5 inh: 0; S100A4 MyoIIA: -5

Results for C[C@@H]1CN([C@H](C)CO)C(=O)Cc2cc(NC(=O)Nc3cccc4ccccc34)ccc2O[C@H]1CN(C)Cc1ccccc1 ?
DENV2 CPE: 12; Statin myotox sup: 73*; SIRT5 inh: -2; S100A4 MyoIIA: -19

Results for COc1ccc2c3c(n(C)c2c1)[C@H](CO)N(CC1CC1)CC31CN(C(=O)Nc2c(C)noc2C)C1 ?
PGC1a acetyl inh: 5; DENV2 CPE: -3

Results for CN(C)c1ccc(C=Nc2ccc(N(C)C)cc2)cc1 ?
PGC1a acetyl inh: -29; Statin myotox sup: 22

How did CC(C)CC#Cc1ccc2c(c1)O[C@H](CN(C)C(=O)Cc1ccccc1)[C@H](C)CN([C@H](C)CO)S2(=O)=O do in these assays?
PGC1a acetyl inh: -52; DENV2 CPE: -9; Statin myotox sup: -21; SIRT5 inh: 3; S100A4 MyoIIA: 2

What do the screens show for `COc1ccc(CCN(C)C(=O)CSc2nc3ccccc3c(=O)n2CC2CCCO2)cc1OC` (centres undefined)?
PGC1a acetyl inh: -5; DENV2 CPE: 21*; Statin myotox sup: 27; SIRT5 inh: -4; S100A4 MyoIIA: -1

How did C[C@@H]1CN([C@@H](C)CO)C(=O)c2cc(NS(=O)(=O)c3cccs3)ccc2O[C@H]1CN(C)Cc1ccc(Oc2ccccc2)cc1 do in these assays?
PGC1a acetyl inh: -7; DENV2 CPE: 5; Statin myotox sup: -75; SIRT5 inh: 2; S100A4 MyoIIA: 3

Results for Cc1ccc(Nc2ccc(N)cc2S(=O)(=O)O)cc1 ?
PGC1a acetyl inh: -5; DENV2 CPE: -4; Statin myotox sup: 6; SIRT5 inh: 56*; S100A4 MyoIIA: -23

Results for CCS(=O)(=O)N1CC2(CN(C(=O)Nc3c(C)noc3C)[C@@H](CO)c3c2c2ccc(OC)cc2n3C)C1 ?
PGC1a acetyl inh: -2; DENV2 CPE: 2; SIRT5 inh: -2; S100A4 MyoIIA: 22

Results for COCC(=O)Nc1ccc2c(c1)OC[C@H](C)N(CC1CC1)C[C@@H](C)[C@@H](OC)CN(C)C2=O ?
PGC1a acetyl inh: -5; DENV2 CPE: 5; Statin myotox sup: -17; SIRT5 inh: 20*; S100A4 MyoIIA: 7

Results for N#Cc1ccccc1/C=N/Nc1nc(-c2ccccc2)c2cc(Br)ccc2n1 ?
PGC1a acetyl inh: -2; Statin myotox sup: 99*

Results for C[C@@H]1CN([C@@H](C)CO)C(=O)c2cc(NS(=O)(=O)c3ccc(Cl)cc3)ccc2O[C@@H](C)CCCCO[C@@H]1CN(C)CC1CCCCC1 ?
PGC1a acetyl inh: -40; DENV2 CPE: -23

Results for O=C(C1CCCC1)N1C[C@@H]2[C@H](c3ccccc31)[C@@H](CO)N2C(=O)c1ccccc1F ?
PGC1a acetyl inh: 2; DENV2 CPE: 18; Statin myotox sup: -2; SIRT5 inh: 7; S100A4 MyoIIA: 115*

Results for COc1ccc(OC)c(S(=O)(=O)Nc2ccccc2C)c1 ?
PGC1a acetyl inh: -19; DENV2 CPE: -2; Statin myotox sup: 100*; SIRT5 inh: -11; S100A4 MyoIIA: -1

Results for CSc1ncnc2c1ncn2CCCN1CCN(Cc2cccc3ccccc23)CC1 ?
PGC1a acetyl inh: 9; DENV2 CPE: 6; Statin myotox sup: -11; SIRT5 inh: -5; S100A4 MyoIIA: -4

What do the screens show for `C[C@@H]1CCCCO[C@H](CN(C)S(=O)(=O)c2ccc(Cl)cc2)[C@H](C)CN([C@H](C)CO)C(=O)c2cc(NS(=O)(=O)c3ccc(F)cc3)ccc2O1`?
PGC1a acetyl inh: -17; DENV2 CPE: -13; Statin myotox sup: -8; SIRT5 inh: 20*; S100A4 MyoIIA: 2

What do the screens show for `COc1cc(/C=N/NC(=O)c2ccc(O)cc2)ccc1OCC(=O)Nc1cccc([N+](=O)[O-])c1`?
PGC1a acetyl inh: 52*; DENV2 CPE: 4; Statin myotox sup: 9; SIRT5 inh: -3; S100A4 MyoIIA: -1

How did CCCCCCN1C[C@@H](n2cc(C3CC3)nn2)[C@H](O)C[C@@H]1c1ccc(OC)cc1 do in these assays?
DENV2 CPE: -3; Statin myotox sup: 22; SIRT5 inh: 23*; S100A4 MyoIIA: -3

How did CC(C)NC(=O)N(C)C[C@@H]1Oc2cc(C#CC3CC3)ccc2S(=O)(=O)N([C@H](C)CO)C[C@H]1C do in these assays?
PGC1a acetyl inh: -7; DENV2 CPE: 6; Statin myotox sup: 6; SIRT5 inh: 0; S100A4 MyoIIA: -10

Results for C[C@@H]1CN([C@H](C)CO)C(=O)c2cc(NC(=O)CCCN(C)C)ccc2O[C@@H](C)CCCCO[C@H]1CN(C)S(=O)(=O)c1ccc(F)cc1 ?
PGC1a acetyl inh: 7; DENV2 CPE: 17; SIRT5 inh: -4; S100A4 MyoIIA: -14

Results for COCC(=O)N(C)C[C@H]1Oc2ncc(C3=CCCC3)cc2C(=O)N([C@@H](C)CO)C[C@@H]1C ?
PGC1a acetyl inh: 1; DENV2 CPE: -2; Statin myotox sup: -4; SIRT5 inh: -1; S100A4 MyoIIA: 12
